Assay outcomes as filed in PubChem.
Only some compounds are listed: those with a hit (about 2% of all), similar ones and a draw of the others.
LGR2 inh: blocks bursicon-induced cAMP signaling via Drosophila LGR2 | HEK293 LGR2, CRE-luciferase, bursicon-stimulated, 4 h | inhibition, % at 9.99 µM | actives 0.35% (n = 380,000);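 active = drop in luminescence signal, shown as inhibition above about 50% in the replicate tests, limit read from the data, passing the limit was not always enough; inconclusive = probably only some replicates passing the limit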;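 note: agonist challenge used bursicon conditioned medium at about half maximal strength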
XiGFP reactiv: activators of X-chromosome reactivation in mouse fibroblasts | XiGFP mouse fibroblasts, % GFP-positive cells imaging, 3 d; cells co-treated with 5-aza-dC sensitizer; scaled so ellipticine positive control = 100% | activation, % at 7.58 µM | actives 0.055% (n = 360,000) | AID 743238;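 active = mean normalized replicate activation at least 10% and every replicate at or above 10%; inconclusive = only one of the two criteria met; inactive = mean below 10% and not all replicates reach 10%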;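 note: 0% = median of on-plate neutral control wells and 100% = ellipticine 6 µM median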
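Material: XiGFP fibroblasts, SV40-immortalized. Buffer or medium: DMEM plus 5-aza-dC sensitizer. Compound: single concentration per compound, delivered by pin transfer. Times: 3 days compound exposure. Controls: ellipticine 6 µM.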
TROY signal inh: TROY signaling inhibition. actives 0.98% (n = 360,000). AID 1347056. Q293 LMP1-TROYcd NF-kB luciferase reporter, 4 h. inhibition, % at 10 µM;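 active = compounds whose plate-normalised and pattern-corrected inhibition of the luciferase reporter signal at the single screening dose is 50% or more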
CaV13 ICDI inh: Disruptors of the CACNA1D IQ motif to Ca2+-dependent inactivation inhibitor domain association, primary screening, Förster resonance energy transfer in intact living …; actives 0.098% (n = 340,000); HEK cells, CFP/YFP FRET ICDI-IQ, plate reader, 10 min; percent FRET-ratio fall versus neutral wells; inhibition, % at 12.3 µM; AID 743397;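 active = mean replicate inhibition of at least 30% and at least 1% of replicates passing that level; inconclusive = only one of the two criteria is met; inactive = neither criterion is met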;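 note: 0% = median of the neutral control wells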
TWEAK Fn14 block: TWEAK-Fn14 signaling inhibition | TWEAK-stimulated Fn14 reporter cells, luciferase luminescence, 8 h | inhibition, % at 10 µM | actives 2% (n = 360,000) | AID 1159606; in the data active = inhibition above about 50%
Active calls of the source: *; ? = inconclusive; nt = no result given.

SMILES	LGR2 inh	XiGFP reactiv	TROY signal inh	CaV13 ICDI inh	TWEAK Fn14 block
CCNC(=O)C1(C)CCN(C(=O)c2ccc(F)cc2Cl)C1 (configuration not stated)	2	0	2	-11	89*
COC(=O)c1ccc2nc(-c3ccc(Cl)cc3)c(Cc3ccc(OC)cc3C)n2c1	-9	0	51*	-5	81*
Cc1cc(Sc2nnc(/N=C/N(C)C)s2)c2ccccc2n1	55*	0	35	-5	81*
CCCCn1c(NC(=O)c2ccccc2)c(C#N)c2nc3ccccc3nc21	nt	nt	68*	2	64*
COc1cc(C(=O)N/N=C/c2ccc(OC(=O)c3ccccc3Cl)cc2)ccc1O	-11	0	53*	-7	-6
CC1(C)CC(NC(=O)COc2ccccc2Cl)CC(C)(C)N1	-2	0	75*	-18	78*
Cc1cc(NC(=O)C2CC(=O)N(c3cccc(C)c3C)C2)no1 (configuration not stated)	-13	0	-20	-4	2
C[C@@H]1CCCCO[C@H](CN(C)C(=O)c2ccncc2)[C@H](C)CN([C@H](C)CO)C(=O)c2cc(NC(=O)C3CCCCC3)ccc2O1	-2	-1	nt	nt	nt
CCC(=O)NC[C@@H]1[C@@H](c2ccc(C3=CCCC3)cc2)[C@@H](CO)N1CC1CC1	-11	0	nt	nt	nt
Nc1cccc(-c2nc3ccccc3s2)c1	nt	nt	22	-5	34
Cc1ccc(S(=O)(=O)NCC[C@@H]2CC[C@H](NC(=O)Nc3cccc(F)c3)[C@@H](CO)O2)cc1	24	2	nt	nt	nt
CCc1c(C)nc2cc(-c3ccc(Cl)cc3)[nH]n2c1=O	-53	0	-31	-18	-16
O=C(c1cc2c(c(-c3cccc(Br)c3)n1)[C@@H](CCO)NC2)N1CCCCC1	nt	0	nt	nt	nt
Cc1cc(C)n(Cc2ccc(NC(=O)c3ccc(COc4ccccc4Br)cc3)cc2)n1	nt	nt	23	-8	60*
Cc1ccc(OCc2nn3c(-c4ccco4)nnc3s2)cc1	nt	nt	-23	-1	-22
COC(=O)c1[nH]c2ccccc2c1NC(=O)CN1CCCCCC1	nt	nt	-6	-4	6
COc1ccc2c3c([nH]c2c1)[C@H](CO)N(Cc1ccccc1)CC31CCN(C(=O)Cc2ccccc2)CC1	15	0	nt	nt	nt
COc1ccc(-n2c(CCC(=O)O)ccc2-c2ccc(F)cc2)c(OC)c1	-17	0	51*	-19	30
CCOC(=O)c1cnc(SC)nc1Oc1cccc(NS(=O)(=O)c2ccc(F)cc2)c1	nt	nt	-7	-4	27
CN(C[C@H]1[C@@H](c2ccccc2)[C@H](CO)N1Cc1ccccn1)S(C)(=O)=O	3	0	nt	nt	nt
CCCCN(CCCC)c1ncnc2nc[nH]c12	-12	0	33	-4	59*
Cc1ccc(S(=O)(=O)C(NC(=O)c2ccccc2)=C(Cl)Cl)cc1	nt	nt	-45	-3	65*
COc1ccc(C(=O)N=c2nc3ccccn3s2)cc1	nt	nt	79*	-6	97*
CC(=O)c1c(C)[nH]c(C(=O)Nc2ccc(C)c(S(=O)(=O)Nc3ccc(C)cc3C)c2)c1C	9	0	58*	11	47
Cc1ccc(C)c(-n2c(Cc3cc(=O)[nH]c(=O)[nH]3)nnc2SC(C)C)c1	2	0	-2	39*	-9
SMILES	LGR2 inh	XiGFP reactiv	TROY signal inh	CaV13 ICDI inh	TWEAK Fn14 block
COc1ccc(CCNC(=O)c2cc3c(=O)n4ccccc4nc3n(Cc3ccco3)c2=N)cc1OC	-19	0	62*	-15	96*
CO[C@H]1CN(C)C(=O)c2cc(NC(=O)Nc3ccccc3)ccc2OC[C@H](C)N(C(=O)CC2CC2)C[C@H]1C	12	0	nt	nt	nt
COc1ccc(S(=O)(=O)N(C)C[C@@H]2Oc3ccc(NS(=O)(=O)c4ccc(C)cc4)cc3C(=O)N([C@H](C)CO)C[C@@H]2C)cc1	1	0	nt	nt	nt
Cc1cc2cc(C#N)c(SCC(=O)Nc3nonc3C)nc2cc1C	-46	6	-11	-10	-21
C[n+]1cccc(C(=O)NNC(=O)C23CC4CC(CC(C4)C2)C3)c1	-24	0	52*	-4	1
CC(C)NC(=O)N(C)C[C@H]1Oc2cc(-c3ccncc3)ccc2S(=O)(=O)N([C@@H](C)CO)C[C@H]1C	0	0	nt	nt	nt
COc1ccc(NC(=O)c2nc3ccccc3s2)cc1	15	0	38	-5	61*
CCOC(=O)c1c2c(n(Cc3ccccc3)c1C)C(=O)C(=O)c1ccccc1-2	104*	2	65*	-5	104*
CCOc1ccc(S(=O)(=O)N(C)c2ccc(OCC(=O)Nc3nc4ccccc4s3)cc2)cc1	-9	0	34	-6	74*
Cc1cc(-c2ccncc2)n2ncc(-c3ccccc3)c2n1	-86	0	-24	-9	12
CO[C@@H]1CN(C)C(=O)c2cc(NS(=O)(=O)Cc3ccccc3)ccc2OC[C@H](C)NC[C@@H]1C	1	0	nt	nt	nt
CN(C)CC(=O)Nc1ccc2c(c1)[C@@H]1C[C@H](CC(=O)NCc3cccnc3)O[C@@H](CO)[C@@H]1O2	-17	0	nt	nt	nt
CNC[C@@H]1Oc2c(NS(=O)(=O)c3ccc(F)cc3)cccc2C(=O)N([C@H](C)CO)C[C@H]1C	15	0	nt	nt	nt
Cc1cccn2c(=O)c3cc(C(=O)NCCN4CCOCC4)c(=N)n(CCc4ccccc4)c3nc12	nt	nt	-14	34*	-82
CC(Oc1ccc(Cl)cc1Cl)c1nc(-c2ccc(NC(=O)c3ccccn3)cc2)no1 (configuration not stated)	-10	nt	21	-8	53*
O=C(CN1CCOCC1)N[C@H]1CC[C@H](CCNC(=O)C2CCC2)O[C@H]1CO	-6	0	nt	nt	nt
COc1ccc(-n2ncc3c(N4CCC(C)CC4)ncnc32)cc1	?	0	69*	-6	66*
CC(C)c1ccccc1NC(=O)COC(=O)CCN1C(=O)/C(=C\C=C\c2ccccc2)SC1=S	-3	0	35	-22	72*
CC(C)(C)[C@H]1CCC(=O)N([C@H](CSc2ccccc2)Cc2ccccc2)CC1	24	0	2	34*	6
O=C(C[C@@H]1C[C@@H]2c3cc(NC(=O)NC4CCCC4)ccc3O[C@@H]2[C@H](CO)O1)NCc1ccc(Cl)cc1	nt	0	nt	nt	nt
COc1cccc(N(C(=O)CCl)C(C(=O)NCCc2ccccc2)c2cccs2)c1 (configuration not stated)	16	nt	-13	-11	59*
CC1(Cc2ccc(Cl)cc2)C(=O)Nc2ccc(S(=O)(=O)NC3CCCCC3)cc21 (configuration not stated)	37	0	21	-5	17
CO[C@H](CN(C)S(=O)(=O)c1cccc(Cl)c1)[C@@H](C)CN(C(=O)Nc1ccccc1F)[C@H](C)CO	-6	0	nt	nt	nt
Cc1cccc(Nc2nc(N)c([N+](=O)[O-])c(NCc3ccccc3)n2)c1	3	0	23	-5	18
Cc1ccc(S(=O)(=O)N2CCN(c3ccnc4cc(Cl)ccc34)CC2)cc1	8	0	31	-14	51*
O=C(Nc1ccccc1)c1cc(C2CCCN(C(=O)C3CC3)C2)on1 (configuration not stated)	84*	0	76*	-6	93*
O=S(=O)(Nc1nc2ccccc2nc1Nc1ccc2c(c1)OCO2)c1ccc(F)cc1	42	0	58*	-3	61*
